Results: ChEMBL document CHEMBL4219260, “Investigation of chemical reactivity of 2-alkoxy-1,4-naphthoquinones and their anticancer activity” (Bioorg Med Chem Lett, 2018)

Legend:
Format in all cases: functional, cell-based
[1] = system: T47D; assay: Antiproliferative activity against human T47D cells after 72 hrs by CellTiter-Glo assay
Summary of the method: (§1)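 Cells from ATCC, checked mycoplasma-free by PCR, grown in RPMI with 10% FBS, 1% penicillin/streptomycin and 2 mM L-glutamine. Seeded and incubated 24 h, then exposed to 0.3, 1, 3 and 10 μM for 72 h. Viability was read by CellTiter-Glo relative to 0.1% DMSO vehicle. IC50 came from standard curve analysis, with doxorubicin as positive control. Three independent experiments, each in triplicate.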

[2] = system: COLO 205; assay: Antiproliferative activity against human COLO205 cells after 72 hrs by CellTiter-Glo assay; details: COLO 205, 72 h; summary of the method: as §1
[3] = system: K562; assay: Antiproliferative activity against human K562 cells after 72 hrs by CellTiter-Glo assay; details: K562, 72 h; summary of the method: as §1

| IC50 [1] [nM] | IC50 [2] [nM] | IC50 [3] [nM] | Compound |
| --- | --- | --- | --- |
| > 10000 | > 10000 | > 10000 | O=C(O)COC1=CC(=O)c2c(O)cccc2C1=O |
| > 10000 | > 10000 | > 10000 | COC(=O)COC1=CC(=O)c2ccccc2C1=O |
| > 10000 | > 10000 | > 10000 | O=C1C=C(O)C(=O)c2c(O)cccc21 |
| 1700 | 700 | 900 | NC(=O)COC1=CC(=O)c2c(O)cccc2C1=O |
| 1000 | 1700 | 1200 | CN(C)C(=O)COC1=CC(=O)c2c(O)cccc2C1=O |
| > 10000 | > 10000 | > 10000 | COC1=CC(=O)c2c(OC)cccc2C1=O |
| > 10000 | > 10000 | > 10000 | O=C1C(O)=CC(=O)c2c(O)cccc21 |
| > 10000 | > 10000 | > 10000 | COC1=CC(=O)c2cccc(O)c2C1=O |
| 2000 | 2300 | 1400 | COC1=CC(=O)c2c(O)cccc2C1=O |
| 2200 | 1900 | 1300 | COC(=O)COC1=CC(=O)c2c(O)cccc2C1=O |
